Data from ChEMBL document CHEMBL5126619, “An Unexpected Deuterium-Induced Metabolic Switch in Doxophylline” (ACS Med Chem Lett, 2022).
Values belong to the compound of their own block, whether it stands above or below them. Activity calls are given as the source filed them. No cut-off for these calls is given here.

Experiments:
Mus musculus [1] = assay: Antifibrotic activity against BLM-induced lung injury C57BL/6 mouse model assessed as reduction in collagen thickness at 80 mg/kg, po qd pretreated with compound for 1 hr followed by BLM treatment and measured on day 21 by picrosirius red staining method; format: functional, organism-based; conditions: time 21.0 day
Summary of the method: (§1)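 BLM model: pharyngeal aspiration 0.02U/50µl; oral daily dosing in saline from 1 h pre-BLM; day 21 sacrifice. Lungs fixed 48 h in 10% buffered formalin at room temperature, paraffin-embedded, 4 µm sections. Stains: H&E for infiltrate, Masson's trichrome or Picrosirius Red for stromal fibres.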

Mus musculus [2] = assay: Antifibrotic activity against BLM-induced lung injury C57BL/6 mouse model assessed as reduction in lung wet/dry ratio by measuring liquid accumulation at 80 mg/kg, po qd pretreated with compound for 1 hr followed by BLM treatment and measured on day 21; format: functional, organism-based; conditions: time 21.0 day
Summary of the method: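 At day 21 after BLM aspiration (compound given orally daily from 1 h pre-BLM), lungs harvested free of extraneous tissue and weighed wet. Dried 72 h at 100°C and reweighed. Water content = wet minus dry weight.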

Mus musculus [3] = assay: (§2) Antifibrotic activity against Pseudomonas aeruginosa-induced pulmonary fibrosis C57BL/6 mouse model assessed as decrease in lung inflammation at 80 mg/kg, os qd pretreated with compound for 1 hr followed by Pseudomonas aeruginosa instillation and measured after 7 days by immunohistochemistry analysis; format: functional, organism-based; conditions: time 7.0 day
Mus musculus [4] = assay: Antifibrotic activity against Pseudomonas aeruginosa-induced pulmonary fibrosis C57BL/6 mouse model assessed as effect on nitrotyrosine expression at 80 mg/kg, os qd […] and measured after 7 days by immunohistochemistry analysis; format: functional, organism-based; conditions: time 7.0 day, tested as the 2H-labelled form
Summary of the method: (§3)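 Mucoid P. aeruginosa NH57388A in agar beads, ~1×10^6 CFU per mouse, given trans-tracheally under isoflurane. Compound 80 mg/kg orally daily from 1 h post-instillation for 7 days, n=10. Lung sections 8 µm from formaldehyde-fixed paraffin blocks. Anti-nitrotyrosine or anti-PAR 1:500 overnight, avidin-biotin peroxidase detection. Densitometry of positive pixels; mean ± S.E.M.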

Mus musculus [5] = assay: (§4) Antifibrotic activity against BLM-induced lung injury C57BL/6 mouse model assessed as reduction in collagen thickness at 80 mg/kg, po qd pretreated with compound for 1 hr followed by BLM treatment and measured on day 21 by Masson trichrome staining based analysis; format: functional, organism-based; conditions: time 21.0 day; summary of the method: as §1
Mus musculus [6] = assay: Antifibrotic activity against Pseudomonas aeruginosa-induced pulmonary fibrosis C57BL/6 mouse model assessed as reduction in MPO level at 80 mg/kg, os qd […] and measured after 7 days by spectrophotometric analysis; format: functional, organism-based; conditions: time 7.0 day, tested as the 2H-labelled form
Summary of the method: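 Pseudomonas bead model, 80 mg/kg oral daily for 7 days from 1 h post-instillation. Lungs homogenized in 0.5% HTAB/10 mM potassium phosphate pH 7 and spun 20,000×g, 30 min, 4 °C. Supernatant reacted with 0.1 mM H2O2 and 1.6 mM tetramethylbenzidine, A650 read. Unit = 1 µmol H2O2 degraded/min at 37 °C; per g wet tissue.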

Mus musculus [7] = assay: as §2, with “reduction” for “decrease”, “accumulation of immune cells bronchoalveolar lavage” for “lung inflammation”, “trypan blue staining based hemocytometer” for “immunohistochemistry”; format: functional, organism-based; conditions: time 7.0 day
Summary of the method: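 Day 7 after trans-tracheal Pseudomonas bead instillation, with oral 80 mg/kg daily dosing. Trachea cannulated, lungs washed once with 0.5 mL Dulbecco's PBS. Fluid spun, then total pelleted cells counted with trypan blue on a hemocytometer.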

Mus musculus [8] = assay: Antifibrotic activity against BLM-induced lung injury C57BL/6 mouse model assessed as decrease in inflammatory interstitial infiltrate at 80 mg/kg, po qd pretreated with compound for 1 hr followed by BLM treatment and measured on day 21 by H and E staining based histological analysis; format: functional, organism-based; conditions: time 21.0 day; summary of the method: as §1
Mus musculus [9] = assay: as §2, with “reduction” for “decrease”, “inflammatory interstitial infiltrate” for “lung inflammation”, “H and E staining based histological” for “immunohistochemistry”; format: functional, organism-based; conditions: time 7.0 day
Summary of the method: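 Pseudomonas bead lung model, day 7, with oral 80 mg/kg daily treatment. Biopsies fixed in 10% formaldehyde in PBS at room temperature and stained with H&E. Five random fields per sample at ×100 scored for severity by a blinded observer.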

Mus musculus [10] = assay: Antifibrotic activity against BLM-induced lung injury C57BL/6 mouse model assessed as decrease in MPO level at 80 mg/kg, po qd pretreated with compound for 1 hr followed by BLM treatment and measured on day 21 by colorimetric assay; format: functional, organism-based; conditions: time 21.0 day
Summary of the method: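 BLM 0.02U/50µl given by pharyngeal aspiration under isoflurane. Compound in 0.9% NaCl, or saline vehicle, by gavage 1 h before BLM, then daily. Mice killed day 21. Lung MPO measured with a colorimetric kit per the manufacturer. Unit = enzyme degrading 1 μM peroxide/min at 37°C, expressed as U/mg wet tissue.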

Mus musculus [11] = assay: as §4, with “accumulation of immune cells bronchoalveolar lavage” for “collagen thickness”, “trypan blue” for “Masson trichrome”, “based hemocytometer” for “based”; format: functional, organism-based
Summary of the method: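 BLM model with aspiration, oral daily dosing in saline from 1 h pre-challenge, and day-21 endpoint. Lavage via tracheal cannula with 1 mL aliquots of ice-cold Ca/Mg-free phosphate medium, pH 7.4. Cells pelleted at 500×g, 5 min, 4 °C, then washed and resuspended. Counted by trypan blue exclusion on a hemocytometer.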

Mus musculus [12] = assay: as §2, with “effect on collagen deposition” for “decrease in lung inflammation”, “Masson trichrome staining based” for “immunohistochemistry”; format: functional, organism-based; conditions: time 7.0 day, tested as the 2H-labelled form
Mus musculus [13] = assay: Inhibition of Pseudomonas aeruginosa-induced apoptosis in C57BL/6 mouse at 80 mg/kg, os qd pretreated with compound for 1 hr followed by Pseudomonas aeruginosa instillation and measured after 7 days by TUNEL assay; format: functional, organism-based; conditions: time 7.0 day, tested as the 2H-labelled form
Summary of the method: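 Lung sections from the day-7 Pseudomonas model (oral 80 mg/kg daily) treated with 15 µg/ml proteinase K for 15 min at RT, then 3% H2O2 for 5 min. TdT with biotinylated dUTP applied, 37 °C 90 min. HRP-conjugated antibody 30 min, then DAB. TUNEL-positive cells quantified.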

Mus musculus [14] = assay: Antifibrotic activity against Pseudomonas aeruginosa-induced pulmonary fibrosis C57BL/6 mouse model assessed as effect on poly(ADP-ribose) polymerase level at 80 mg/kg, os qd […] and measured after 7 days by immunohistochemistry analysis; format: functional, organism-based; conditions: time 7.0 day, tested as the 2H-labelled form; summary of the method: as §3
[15] = Drug metabolism in mouse plasma assessed as 7-((1,3-dioxol-2-yl)methyl)-1,3-dimethyl-1H-purine-2,6(3H,7H)-dione formation measured upto 6 hrs; format: ADME, cell-free
[16] = Drug metabolism in mouse plasma assessed as 7-theophylline acetic acid formation by measuring fold increase measured at 30 mins; format: ADME, cell-free; conditions: 0.5 h
Summary of the method: (§5)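 Plasma from mice dosed 20 mg/Kg i.v. or 80 mg/Kg by oral gavage, sampled sublingually under isoflurane pre-dose to 24 h (n=3), K3EDTA. Caffeine internal standard, trichloroacetic acid precipitation. Kinetex C18 UHPLC-MS, positive full-scan/PRM. Metabolites quantified against calibration curves.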

[17] = Drug metabolism in mouse plasma assessed as Theophylline formation measured upto 4 hrs; format: ADME, cell-free; summary of the method: as §5
[18] = Drug metabolism in mouse plasma assessed as Etophylline formation measured upto 4 hrs; format: ADME, cell-free; summary of the method: as §5
[19] = Drug metabolism in mouse plasma assessed as dm-doxophylline formation measured upto 4 hrs; format: ADME, cell-free; summary of the method: as §5

Structure (SMILES): Cn1c(=O)c2c(ncn2CC2OCCO2)n(C)c1=O
Activity (Mus musculus [1]): Active | Activity (Mus musculus [1]; tested as the 2H-labelled form): Active | Activity (Mus musculus [2]): Active | Activity (Mus musculus [2]; tested as the 2H-labelled form): Active | Activity (Mus musculus [3]): Active | Activity (Mus musculus [3]; tested as the 2H-labelled form): Active | Activity (Mus musculus [4]): Active | Activity (Mus musculus [5]): Active | Activity (Mus musculus [5]; tested as the 2H-labelled form): Active | Activity (Mus musculus [6]): Active | Activity (Mus musculus [7]): Active | Activity (Mus musculus [7]; tested as the 2H-labelled form): Active | Activity (Mus musculus [8]): Active | Activity (Mus musculus [8]; tested as the 2H-labelled form): Active | Activity (Mus musculus [9]): Active | Activity (Mus musculus [9]; tested as the 2H-labelled form): Active | Activity (Mus musculus [10]): Active | Activity (Mus musculus [10]; tested as the 2H-labelled form): Active | Activity (Mus musculus [11]): Active | Activity (Mus musculus [11]; tested as the 2H-labelled form): Active | Activity (Mus musculus [12]): Active | inhibition (Mus musculus [13]): Active | Activity (Mus musculus [14]): Active

Drug metabolism [15]: Metabolite_Notdetected | fold change (FC) [16]: 3 | Drug metabolism [17]: Metabolite_Detected | Drug metabolism [18]: Metabolite_Notdetected | Drug metabolism [19]: Metabolite_Detected
Structure (SMILES): [2H]C1([2H])OC(Cn2cnc3c2c(=O)n(C)c(=O)n3C)OC1([2H])[2H]
